Assays:
[1] = target: T1, Arachidonate 5-lipoxygenase-activating protein (Homo sapiens, UniProt P20292); test: Displacement of [3H]3-[5-(pyrid-2-ylmethoxy)-3-tert-butylthio-1-benzyl-indol-2-yl]-2,2-dimethylpropionic acid from FLAP in human polymorphonuclear cell membrane
T1 sequence (P20292 whole entry): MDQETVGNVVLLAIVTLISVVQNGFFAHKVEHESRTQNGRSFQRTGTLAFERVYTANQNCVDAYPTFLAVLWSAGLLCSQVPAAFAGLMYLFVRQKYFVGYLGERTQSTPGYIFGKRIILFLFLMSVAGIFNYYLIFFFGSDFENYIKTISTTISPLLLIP

[2] = target: T2, Cytochrome P450 3A4 (Homo sapiens, UniProt P08684); test: Inhibition of CYP3A4 assessed as inhibition rate
[3] = target: P2Y purinoceptor 12 (Homo sapiens, UniProt Q9H244); test: Agonist activity at human P2Y12 receptor; format: functional
[4] = Inhibition of calcium ionophore A-23187-stimulated LTB4 production in human leukocytes by ELISA; format: functional, cell-based; details: Leukocyte
Outline: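 Dextran-sedimented, hypotonically lysed human leukocytes at 1.25 × 10^5 cells/mL, preincubated 5 min at 37 °C with compound in DMSO. Stimulated 5 min at 37 °C with A23187 (5 μL of 0.5 mM into 250 μL). Supernatant LTB4 measured by ELISA at 1:4 dilution; IC50 by nonlinear regression of % inhibition vs log concentration.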

[5] = test system: Blood; test: Inhibition of calcium ionophore A-23187-stimulated LTB4 production in human whole blood by ELISA; format: functional, tissue-based
Outline: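 Heparinized human whole blood preincubated 15 min at 37 °C with compound in DMSO. Stimulated 30 min at 37 °C with A23187 (2 μL of 1.5 mM into 150 μL). Plasma LTB4 measured by ELISA at 1:100 dilution; IC50 by nonlinear regression. A single value is one assay averaging two donors.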

[6] = target: T2, Cytochrome P450 3A4; test: Inhibition of CYP3A4; format: ADME
[7] = Half life in Sprague-Dawley rat at 2 mg/kg, iv after 6 to 24 hrs; format: ADME, organism-based; design: dose 2 mg/kg, route intravenous; details: in vivo
Outline: (§1)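 Male rats fasted overnight, 2 or 3 per route. Dosing was 2 mg/kg i.v. as a jugular bolus in PEG400/ethanol/water (40/10/50) and 10 mg/kg p.o. by gavage in 0.5% methylcellulose. Jugular cannula blood was sampled up to 24 h (8-9 samples). Plasma was acetonitrile-precipitated with buspirone internal standard and quantified by LC-MS/MS, positive ESI MRM, calibration […], LLOQ 1-5 ng/mL.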

[8] = Cmax in Sprague-Dawley rat after 10 mg/kg oral dose; format: ADME, organism-based; design: dose 10 mg/kg, route oral; details: in vivo; outline: as §1
[9] = (§2) Bioavailability in Sprague-Dawley rat at 2 mg/kg, iv and 10 mg/kg, po; format: ADME, organism-based; details: Sprague-Dawley, in vivo; outline: as §1
[10] = target: Cytochrome P450 2C9 (Homo sapiens, UniProt P11712); test: Inhibition of CYP2C9; format: ADME
[11] = Volume of distribution at steady state in Sprague-Dawley rat at 2 mg/kg, iv and 10 mg/kg, po; format: ADME, organism-based; details: in vivo, read-out: Vdss; outline: as §1
[12] = target: Cytochrome P450 2D6 (Homo sapiens, UniProt P10635); test: Inhibition of CYP2D6; format: ADME
[13] = AUC in Sprague-Dawley rat at 10 mg/kg, po; format: ADME, organism-based; design: dose 10 mg/kg, route oral; details: plasma; outline: as §1
[14] = Clearance in Sprague-Dawley rat at 2 mg/kg, iv and 10 mg/kg, po; format: ADME, organism-based; details: in vivo; outline: as §1
[15] = Half life in Sprague-Dawley rat at 2 mg/kg, iv; format: ADME, organism-based; design: dose 2 mg/kg, route intravenous; details: in vivo; outline: as §1
[16] = target: CYP3A4 (Homo sapiens, UniProt P08684); test: Inhibition of CYP3A4 at 10 uM; format: ADME
[17] = test system: Rattus norvegicus; test: as §2; format: ADME, organism-based; details: in vivo; outline: as §1

Chain of Cytochrome P450 2D6 (P10635 whole entry): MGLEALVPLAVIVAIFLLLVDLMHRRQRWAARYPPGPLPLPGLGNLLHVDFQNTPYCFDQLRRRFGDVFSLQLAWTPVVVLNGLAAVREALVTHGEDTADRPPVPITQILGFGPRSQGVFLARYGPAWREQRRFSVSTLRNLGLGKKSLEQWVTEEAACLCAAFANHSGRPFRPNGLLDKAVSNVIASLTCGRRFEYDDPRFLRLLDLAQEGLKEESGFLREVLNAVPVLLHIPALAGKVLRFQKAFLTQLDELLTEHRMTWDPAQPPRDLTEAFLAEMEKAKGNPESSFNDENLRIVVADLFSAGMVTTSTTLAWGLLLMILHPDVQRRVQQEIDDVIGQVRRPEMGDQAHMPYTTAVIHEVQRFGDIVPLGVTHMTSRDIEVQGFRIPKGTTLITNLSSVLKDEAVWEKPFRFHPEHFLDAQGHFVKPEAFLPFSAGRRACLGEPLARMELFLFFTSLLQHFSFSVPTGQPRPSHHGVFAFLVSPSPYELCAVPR
T2 sequence (P08684 whole entry): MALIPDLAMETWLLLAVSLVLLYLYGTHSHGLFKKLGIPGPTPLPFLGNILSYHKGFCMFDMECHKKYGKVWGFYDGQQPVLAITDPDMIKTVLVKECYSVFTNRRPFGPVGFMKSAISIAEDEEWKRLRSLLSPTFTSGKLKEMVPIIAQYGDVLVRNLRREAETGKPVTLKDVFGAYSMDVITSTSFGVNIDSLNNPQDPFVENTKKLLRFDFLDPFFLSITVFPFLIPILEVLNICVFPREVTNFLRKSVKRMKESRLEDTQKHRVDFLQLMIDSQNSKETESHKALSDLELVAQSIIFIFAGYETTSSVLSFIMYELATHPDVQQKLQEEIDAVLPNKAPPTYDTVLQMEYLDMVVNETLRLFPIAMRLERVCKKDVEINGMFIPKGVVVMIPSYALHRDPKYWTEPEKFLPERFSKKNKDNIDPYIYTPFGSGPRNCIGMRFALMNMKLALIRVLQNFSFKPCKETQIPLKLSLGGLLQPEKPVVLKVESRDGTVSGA
Chain of Cytochrome P450 2C9 (P11712 whole entry): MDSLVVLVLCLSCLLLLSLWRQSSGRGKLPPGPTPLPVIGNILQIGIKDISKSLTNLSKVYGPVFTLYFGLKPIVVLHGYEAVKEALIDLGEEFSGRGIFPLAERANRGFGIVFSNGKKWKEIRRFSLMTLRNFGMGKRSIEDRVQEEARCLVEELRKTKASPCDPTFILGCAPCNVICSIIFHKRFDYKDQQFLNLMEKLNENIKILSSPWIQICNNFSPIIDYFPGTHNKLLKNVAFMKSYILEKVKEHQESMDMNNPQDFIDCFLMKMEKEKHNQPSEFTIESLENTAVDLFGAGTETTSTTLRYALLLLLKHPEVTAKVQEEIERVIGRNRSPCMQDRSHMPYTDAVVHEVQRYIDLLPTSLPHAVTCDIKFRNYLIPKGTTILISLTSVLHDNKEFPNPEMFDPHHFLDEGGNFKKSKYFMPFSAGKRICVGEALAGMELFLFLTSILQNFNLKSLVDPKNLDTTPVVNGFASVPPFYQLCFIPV
Chain of CYP3A4 (P08684 whole entry): as the sequence (P08684 whole entry) above
Chain of P2Y purinoceptor 12 (Q9H244 whole entry): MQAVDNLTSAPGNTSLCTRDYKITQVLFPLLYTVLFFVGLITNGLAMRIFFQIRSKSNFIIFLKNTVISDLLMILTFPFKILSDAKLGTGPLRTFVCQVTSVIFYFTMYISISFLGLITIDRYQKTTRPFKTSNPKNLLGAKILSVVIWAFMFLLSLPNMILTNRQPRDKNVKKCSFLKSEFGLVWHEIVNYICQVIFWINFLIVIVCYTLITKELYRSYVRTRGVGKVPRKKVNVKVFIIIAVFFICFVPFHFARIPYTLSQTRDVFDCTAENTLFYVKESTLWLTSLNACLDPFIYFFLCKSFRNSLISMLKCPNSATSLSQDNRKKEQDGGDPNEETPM

IC50 [1] [nM] | IC50 [4] [nM] | IC50 [5] [nM] | IC50 [10] [nM] | IC50 [12] [nM] | Structure (SMILES) | also measured
4.8 |  |  |  |  | Cc1cnc(-c2ccc(Cn3c(CC(C)(C)C(=O)O)c(SC(C)(C)C)c4cc(OCc5ccccn5)ccc43)cc2)s1 | TDI [2]: 0.014 min⁻¹
 |  |  |  |  | CCCCC/C=C\C\C=C/C=C/C=C/[C@@H](SC[C@H](N)C(=O)O)[C@@H](O)CCCC(=O)O [LEUKOTRIEN E4] | EC50 [3]: 1.3 nM
27 | 17 | 4370 |  |  | Cc1ccc(-c2ccc(Cn3c(CC(C)(C)C(=O)O)c(SC(C)(C)C)c4cc(OCc5ccccn5)ccc43)cc2)nn1 | 
2.1 |  |  |  |  | CC(C)(C)Sc1c(CC(C)(C)C(=O)O)n(Cc2ccc(-c3ncc(F)s3)cc2)c2ccc(OCc3ccccn3)cc12 | TDI [2]: 0.017 min⁻¹
9 | 3.4 | 370 | 15500 | 2600 | CC(C)(C)Sc1c(CC(C)(C)C(=O)O)n(Cc2ccc(-c3cccnc3)cc2)c2ccc(OCc3ccccn3)cc12 | IC50 [6]: 4700 nM; half-life [7]: 7.6 h; Cmax [8]: 920 ng/mL; bioavailability [9]: 8%; Vd [11]: 0.38 L/kg; AUC [13]: 1880 ng·h/mL; clearance [14]: 7 mL/min/kg
229 | 5.3 | 4860 |  |  | CC(C)(C)CCc1c(CC(C)(C)C(=O)O)n(Cc2ccc(-c3nccs3)cc2)c2ccc(OCc3ccccn3)cc12 | 
299 | 19 | 5520 |  |  | CC(C)(Cc1cc2cc(OCc3ccccn3)ccc2n1Cc1ccc(-c2nccs2)cc1)C(=O)O | 
6.5 | 1.3 | 577 | 10000 | > 10000 | Cc1ccc(-c2ccc(Cn3c(CC(C)(C)C(=O)O)c(SC(C)(C)C)c4cc(OCc5ccccn5)ccc43)cc2)cn1 | inhibition at 10 µM [16]: 64%
7.7 | 3.3 | 1040 |  |  | CC(C)(C)Sc1c(CC(C)(C)C(=O)O)n(Cc2ccc(-c3cncnc3)cc2)c2ccc(OCc3ccccn3)cc12 | 
4 | 3.6 | 1580 | 26900 | > 30000 | COc1ccc(-c2ccc(Cn3c(CC(C)(C)C(=O)O)c(SC(C)(C)C)c4cc(OCc5ccccn5)ccc43)cc2)nn1 | IC50 [6]: 15100 nM; Cmax [8]: 7900 ng/mL; half-life [15]: 2.1 h; F [17]: 42%; Vd [11]: 0.47 L/kg
6.6 | 1.1 | 391 |  |  | CC(C)(Cc1c(CC2CCC2)c2cc(OCc3ccccn3)ccc2n1Cc1ccc(-c2nccs2)cc1)C(=O)O | 

Structure (SMILES) | IC50 [1] [nM] | IC50 [4] [nM] | IC50 [5] [nM] | IC50 [10] [nM] | IC50 [12] [nM] | also measured
CC(C)(C)Sc1c(CC(C)(C)C(=O)O)n(Cc2ccc(-c3nccs3)cc2)c2ccc(OCc3ccccn3)cc12 | 4.8 | 1 | 273 | 9100 | 4000 | TDI [2]: 0.033 min⁻¹; IC50 [6]: 1400 nM; Cmax [8]: 4300 ng/mL; half-life [15]: 6.3 h; bioavailability [9]: 50%; Vd [11]: 0.71 L/kg; AUC [13]: 9540 ng·h/mL; clearance [14]: 8.6 mL/min/kg

Reference: ChEMBL document CHEMBL1153536, “5-lipoxygenase-activating protein inhibitors: development of 3-[3-tert-butylsulfanyl-1-[4-(6-methoxy-pyridin-3-yl)-benzyl]-5-(pyridin-2-ylmethoxy)-1H-indol-2-yl]-2,2-dimethyl-propionic acid (AM103)” (J Med Chem, 2009)
